{"source": "ChEMBL document CHEMBL3045646", "about": "“Synthesis and antityrosinase activities of alkyl 3,4-dihydroxybenzoates” (J Agric Food Chem, 2011)", "key": {"[1]": {"target": "T1, Tyrosinase (Agaricus bisporus) (UniProt O42713)", "T1 sequence (whole entry)": "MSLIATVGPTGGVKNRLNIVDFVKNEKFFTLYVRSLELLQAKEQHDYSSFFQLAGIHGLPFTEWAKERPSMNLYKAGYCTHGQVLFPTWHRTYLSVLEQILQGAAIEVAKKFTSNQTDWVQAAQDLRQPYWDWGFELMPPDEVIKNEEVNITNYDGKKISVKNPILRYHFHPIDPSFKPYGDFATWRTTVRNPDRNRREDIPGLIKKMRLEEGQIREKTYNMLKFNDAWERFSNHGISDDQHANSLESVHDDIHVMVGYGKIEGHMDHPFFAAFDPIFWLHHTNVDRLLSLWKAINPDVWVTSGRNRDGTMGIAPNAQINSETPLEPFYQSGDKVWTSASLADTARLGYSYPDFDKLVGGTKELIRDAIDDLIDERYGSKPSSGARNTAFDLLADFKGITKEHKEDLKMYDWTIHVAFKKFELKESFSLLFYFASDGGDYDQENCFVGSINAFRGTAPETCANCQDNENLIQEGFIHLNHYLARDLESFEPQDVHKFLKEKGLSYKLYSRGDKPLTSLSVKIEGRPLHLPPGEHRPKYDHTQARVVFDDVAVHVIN", "assay": "Irreversible inhibition of Agaricus bisporus (mushroom) tyrosinase assessed as remaining enzyme activity using L-DOPA as substrate by spectrophotometric analysis", "method_in_brief": "(§1)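 Reversibility tested with L-DOPA as substrate in pH 6.8 phosphate buffer at 30 °C, with A475 read-out. Remaining activity was plotted against enzyme concentration at several inhibitor levels, with inhibitor series of 0–200, 0–100 or 0–80 μM. Lines through the origin were taken as reversible, and parallel lines not through the origin as irreversible.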"}, "Tyrosinase [2]": {"target": "T2, Tyrosinase (Agaricus bisporus, UniProt O42713)", "T2 sequence (O42713 whole entry)": "T1 sequence (whole entry)", "assay": "Inhibition of Agaricus bisporus (mushroom) tyrosinase-catalyzed oxidation of L-DOPA substrate by spectrophotometric analysis", "method_in_brief": "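Diphenolase activity of mushroom tyrosinase (6.67 μg/mL final) with 0.5 mM L-DOPA in 50 mM sodium phosphate pH 6.8, 30 °C. Inhibitors added from DMSO, 3.3% DMSO final; DMSO-only controls. Rate from slope of linear A475 progress curve. IC50 = concentration giving 50% activity loss.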"}, "[3]": {"target": "T1, Tyrosinase (Agaricus bisporus)", "assay": "Uncompetitive inhibition of Agaricus bisporus (mushroom) tyrosinase assessed as […] in Km and Vm without change in Km/Vm using L-DOPA as substrate at 50 uM by Line-weaver burk plot analysis", "method_in_brief": "(§2)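 L-DOPA oxidation by mushroom tyrosinase at 30 °C, pH 6.8, with inhibitor at 0, 50, 100, 150 and 200 μM, read at 475 nm. Inhibition type came from Lineweaver–Burk plots (1/v vs 1/[S]). K_IS came from a secondary plot of 1/V_m (or apparent K_m/V_m) against inhibitor concentration.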"}, "[4]": {"target": "T1, Tyrosinase (Agaricus bisporus)", "assay": "Irreversible inhibition of Agaricus bisporus (mushroom) tyrosinase assessed as remaining enzyme activity at >75 uM using L-DOPA as substrate by spectrophotometric analysis", "method_in_brief": "as §1"}, "[5]": {"target": "T1, Tyrosinase (Agaricus bisporus)", "assay": "Reversible inhibition of Agaricus bisporus (mushroom) tyrosinase assessed as remaining enzyme activity at <50 uM using L-DOPA as substrate by spectrophotometric analysis", "method_in_brief": "as §1"}, "Tyrosinase [6]": {"target": "T2, Tyrosinase", "assay": "Inhibition of Agaricus bisporus (mushroom) tyrosinase using L-DOPA as substrate by secondary plot analysis", "method_in_brief": "as §2"}, "[7]": {"target": "T1, Tyrosinase (Agaricus bisporus)", "assay": "Uncompetitive inhibition of Agaricus bisporus (mushroom) tyrosinase assessed as […] in Km and Vm without change in Km/Vm using L-DOPA as substrate by Line-weaver burk plot analysis", "method_in_brief": "as §2"}, "[8]": {"target": "T1, Tyrosinase (Agaricus bisporus)", "assay": "Reversible inhibition of Agaricus bisporus (mushroom) tyrosinase assessed as remaining enzyme activity using L-DOPA as substrate by spectrophotometric analysis", "method_in_brief": "as §1"}, "Plutella xylostella [9]": {"test_system": "Plutella xylostella", "assay": "Downregulation of tyrosinase inactive precursor, PxPPO gene expression in newly molted second-instar larval stage of Plutella xylostella (diamondback moth) at 2.5 to 40 mg/ml after 72 hr by real-time quantitative PCR analysis", "type": "functional, organism-based", "method_in_brief": "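Compound in acetone, diluted to 2.5, 5, 20 and 40 mg/mL and spread on feed surface in wells. Larvae reared at 27 ± 2 °C, 70% humidity, 14:10 h light:dark. Whole-body PxPPO2 transcripts measured 72 h after treatment by real-time qPCR (95 °C 10 s; 45 cycles of 95 °C 5 s / 60 °C 20 s), with melting-curve check, normalized to GAPDH.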"}, "Plutella xylostella [10]": {"test_system": "Plutella xylostella", "assay": "Insecticidal activity against second-instar larval stage of Plutella xylostella (diamondback moth) assessed as inhibition of insect development and molting at 40 mg/ml after 3 days (reference value: 0.95 cm)", "type": "functional", "method_in_brief": "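Compound dissolved in acetone, diluted (2.5–40 mg/mL) and spread over feed surface. Larvae kept at 27 ± 2 °C, 70% humidity, 14:10 h light:dark photoperiod. Larval body length recorded after 3 days.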"}}, "note": "pIC50, pKi: −log10 of the molar value. The source made the active and inactive calls. The rule behind the calls is not given here."}
{"smiles": "CCCCCCCCCOC(=O)c1ccc(O)c(O)c1", "note": "[NONYL 3,4-DIHYDROXYBENZOATE]", "values": [{"measurement": "inhibition", "setting": "[1]", "result": "Active"}, {"measurement": "pIC50", "setting": "Tyrosinase [2]", "result": 4.09}]}
{"smiles": "CCCCCCCCOC(=O)c1ccc(O)c(O)c1", "note": "[OCTYL 3,4-DIHYDROXYBENZOATE]", "values": [{"measurement": "inhibition", "setting": "[3]", "result": "Active"}, {"measurement": "inhibition", "setting": "[4]", "result": "Active"}, {"measurement": "inhibition", "setting": "[5]", "result": "Active"}, {"measurement": "pIC50", "setting": "Tyrosinase [2]", "result": 3.89}]}
{"smiles": "CCCCCCCOC(=O)c1ccc(O)c(O)c1", "note": "[HEPTYL 3,4-DIHYDROXYBENZOATE]", "values": [{"measurement": "pKi", "setting": "Tyrosinase [6]", "result": 3.87}, {"measurement": "inhibition", "setting": "[7]", "result": "Active"}, {"measurement": "pIC50", "setting": "Tyrosinase [2]", "result": 3.50}, {"measurement": "inhibition", "setting": "[8]", "result": "Active"}]}
{"smiles": "CCCCCCOC(=O)c1ccc(O)c(O)c1", "note": "[HEXYL 3,4-DIHYDROXYBENZOATE]", "values": [{"measurement": "inhibition", "setting": "[3]", "result": "Active"}, {"measurement": "pKi", "setting": "Tyrosinase [6]", "result": 3.41}, {"measurement": "inhibition", "setting": "Plutella xylostella [9]", "result": "Active"}, {"measurement": "Activity", "setting": "Plutella xylostella [10]", "result": 0.3, "unit": "cm"}, {"measurement": "pIC50", "setting": "Tyrosinase [2]", "result": 3.04}, {"measurement": "inhibition", "setting": "[8]", "result": "Active"}]}
